Measurements published in the M2OR odorant receptor database.

Target: T1, OR5H6 (Homo sapiens) (UniProt Q8NGV6)
T1 sequence (whole entry): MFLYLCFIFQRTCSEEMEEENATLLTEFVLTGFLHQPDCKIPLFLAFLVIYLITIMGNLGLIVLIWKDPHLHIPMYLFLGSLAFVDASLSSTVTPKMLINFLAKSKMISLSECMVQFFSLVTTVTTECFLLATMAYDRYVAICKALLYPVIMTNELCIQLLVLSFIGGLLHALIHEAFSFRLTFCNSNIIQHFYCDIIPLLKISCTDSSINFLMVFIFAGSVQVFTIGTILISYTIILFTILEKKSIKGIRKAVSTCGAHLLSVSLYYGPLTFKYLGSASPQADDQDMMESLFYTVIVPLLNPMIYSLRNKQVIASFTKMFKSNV
Conditions: stereoisomer not certain
How it was run: (§1)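 Assay methods differ from source to source, frequently being transient luciferase assays in mammalian cell lines. For each receptor–molecule pair, the label responsive (active) applies when the original authors judged the measured signal statistically different from baseline, and non-responsive (inactive) applies otherwise.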

Row | Compound | odorant receptor agonist call
1 | CC(=O)c1c(C)c([N+](=O)[O-])c(C(C)(C)C)c([N+](=O)[O-])c1C | inactive
2 | CCC(S)C(C)CO (centres undefined) | inactive
3 | CC1=C(O)C(=O)C(C)O1 (centres undefined) | inactive
4 | CC1CCCCCCCCCCCCC(=O)C1 (centres undefined) | inactive
5 | CC1=C(O)C(=O)OC1C (centres undefined) | inactive
6 | CCCCCC(=O)C(C)C(C)=O (centres undefined) | inactive
7 | CCC1OC(=O)C(O)=C1C (centres undefined) | inactive
8 | CCCC(S)CCOC(C)=O (centres undefined) | inactive
9 | CCCCCCC=CCCC=O | inactive
10 | CCCCC(S)C(C)CO (centres undefined) | inactive
11 | Cc1cnc(C)c(C)n1 | inactive
12 | CCCCCC(S)C(C)CO (centres undefined) | inactive
13 | CC1=NC(C)C(C)S1 (centres undefined) | inactive
14 | CC(CO)CS (centres undefined) | inactive
15 | CCC1OC(C)=C(O)C1=O (centres undefined) | inactive

Target: T2, OR5I1 (Homo sapiens) (UniProt Q13606)
T2 sequence (whole entry): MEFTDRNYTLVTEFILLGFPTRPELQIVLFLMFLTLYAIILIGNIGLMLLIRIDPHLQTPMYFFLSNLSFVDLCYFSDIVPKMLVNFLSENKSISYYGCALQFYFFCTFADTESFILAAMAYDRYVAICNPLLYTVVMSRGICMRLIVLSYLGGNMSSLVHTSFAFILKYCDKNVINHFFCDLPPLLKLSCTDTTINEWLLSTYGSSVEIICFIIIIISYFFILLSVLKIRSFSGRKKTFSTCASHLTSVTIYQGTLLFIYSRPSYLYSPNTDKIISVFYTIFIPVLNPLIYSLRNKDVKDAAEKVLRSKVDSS
Conditions: stereoisomer not certain
How it was run: as §1

Row | Compound | odorant receptor agonist call
16 | CC(=O)c1c(C)c([N+](=O)[O-])c(C(C)(C)C)c([N+](=O)[O-])c1C | inactive
17 | CC1=C(O)C(=O)C(C)O1 (centres undefined) | inactive
18 | CC1CCCCCCCCCCCCC(=O)C1 (centres undefined) | inactive
19 | CC1=C(O)C(=O)OC1C (centres undefined) | inactive
20 | CCC1OC(=O)C(O)=C1C (centres undefined) | inactive
21 | CCCC(S)CCOC(C)=O (centres undefined) | inactive
22 | CCCCCCC=CCCC=O | inactive
23 | Cc1cnc(C)c(C)n1 | inactive
24 | CC1=NC(C)C(C)S1 (centres undefined) | inactive
25 | CCC1OC(C)=C(O)C1=O (centres undefined) | inactive

Target: T3, OR5J2 (Homo sapiens) (UniProt Q8NH18)
T3 sequence (whole entry): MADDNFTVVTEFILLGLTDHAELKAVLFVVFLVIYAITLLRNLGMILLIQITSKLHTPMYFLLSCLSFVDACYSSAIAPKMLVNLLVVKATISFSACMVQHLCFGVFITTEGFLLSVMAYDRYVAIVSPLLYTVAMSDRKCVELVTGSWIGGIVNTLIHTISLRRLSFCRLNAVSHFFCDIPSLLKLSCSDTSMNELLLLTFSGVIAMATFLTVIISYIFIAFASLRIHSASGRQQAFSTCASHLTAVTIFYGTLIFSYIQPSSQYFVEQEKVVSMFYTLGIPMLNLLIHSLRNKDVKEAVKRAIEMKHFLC
Conditions: stereoisomer not certain
How it was run: as §1

Row | Compound | odorant receptor agonist call
26 | CC(=O)c1c(C)c([N+](=O)[O-])c(C(C)(C)C)c([N+](=O)[O-])c1C | inactive
27 | CCC(S)C(C)CO (centres undefined) | inactive
28 | CC1=C(O)C(=O)C(C)O1 (centres undefined) | inactive
29 | CC1CCCCCCCCCCCCC(=O)C1 (centres undefined) | inactive
30 | CC1=C(O)C(=O)OC1C (centres undefined) | inactive
31 | CCCCCC(=O)C(C)C(C)=O (centres undefined) | inactive
32 | CCC1OC(=O)C(O)=C1C (centres undefined) | inactive
33 | CCCC(S)CCOC(C)=O (centres undefined) | inactive
34 | CCCCCCC=CCCC=O | inactive
35 | CCCCC(S)C(C)CO (centres undefined) | inactive
36 | Cc1cnc(C)c(C)n1 | inactive
37 | CCCCCC(S)C(C)CO (centres undefined) | inactive
38 | CC1=NC(C)C(C)S1 (centres undefined) | inactive
39 | CC(CO)CS (centres undefined) | inactive
40 | CCC1OC(C)=C(O)C1=O (centres undefined) | inactive

Target: T4, OR5K1 (Homo sapiens) (UniProt Q8NHB7)
T4 sequence (whole entry): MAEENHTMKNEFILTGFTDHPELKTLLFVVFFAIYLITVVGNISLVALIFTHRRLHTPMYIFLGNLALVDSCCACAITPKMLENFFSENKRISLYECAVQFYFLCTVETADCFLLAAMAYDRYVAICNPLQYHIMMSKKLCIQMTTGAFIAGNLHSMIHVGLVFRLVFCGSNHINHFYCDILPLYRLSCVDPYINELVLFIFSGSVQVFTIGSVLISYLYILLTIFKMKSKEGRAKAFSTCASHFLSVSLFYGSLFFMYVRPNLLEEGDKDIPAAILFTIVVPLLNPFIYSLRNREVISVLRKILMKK
Conditions: stereoisomer not certain
How it was run: as §1

Row | Compound | odorant receptor agonist call
41 | CC1CCc2nccnc21 (centres undefined) | active
42 | CCc1cnc(C)c(C)n1 | inactive
43 | COc1nccnc1C(C)C | active
44 | CCc1nccnc1OC | active
45 | CCC(C)c1nccnc1OC (centres undefined) | active
46 | Cc1cnccn1 | active
47 | CCC(S)C(C)CO (centres undefined) | inactive
48 | CCc1nccnc1C | active
49 | Cc1cnc(C)cn1 | active
50 | CC1=C(O)C(=O)C(C)O1 (centres undefined) | inactive
51 | CC1=C(O)C(=O)OC1C (centres undefined) | inactive
52 | CCCCCC(=O)C(C)C(C)=O (centres undefined) | inactive
53 | CC(=O)c1cnccn1 | active
54 | CCC1OC(=O)C(O)=C1C (centres undefined) | inactive
